Laboratory results reported in ChEMBL document CHEMBL1145403, “Structure-based design of flavonoid compounds as a new class of small-molecule inhibitors of the anti-apoptotic Bcl-2 proteins” (J Med Chem, 2007).
Calls of active or inactive are those of the source. The calls are words filed in the database; no cut-off is given here.

Legend:
[1] = target: Apoptosis regulator Bcl-2 (Homo sapiens, UniProt P10415); test: Displacement of FAM-Bim peptide from human Bcl2 by fluorescence polarization assay
[2] = target: Induced myeloid leukemia cell differentiation protein Mcl-1 (Homo sapiens, UniProt Q07820); test: Displacement of FAM-Bim peptide from human Mcl1 by fluorescence polarization assay
In short: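 Compound added from DMSO, 4 h incubation, polarization at ex 485/em 530 nm. IC50 by nonlinear least-squares fit; Ki from the FP equation.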

[3] = tested on: MDA-MB-231; test: Growth inhibition of human MDA-MB-231 cells after 4 days by WST-based assay; assay type: functional, cell-based; conditions: MDA-MB-231, 96 h
In short: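 Cells seeded at 3-4 × 10^3/well together with graded compound concentrations and cultured 4 days. WST-8 added at 10% final, then 2-3 h at 37°C. Absorbance read at 450 nm. IC50 = 50% growth inhibition relative to untreated cells.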

[4] = tested on: MDA-MB-231; test: Induction of apoptosis in human MDA-MB-231 cells at 1 uM after 3 days by Annexin V/propidium iodide staining
[5] = tested on: MDA-MB-231; test: Induction of apoptosis in human MDA-MB-231 cells after 3 days by Annexin V/propidium iodide staining-based flow cytometry
[6] = tested on: MDA-MB-231; test: Induction of apoptosis in human MDA-MB-231 cells at 0.5 uM after 3 days by Annexin V/propidium iodide staining-based flow cytometry

Sequence of Apoptosis regulator Bcl-2 (P10415 whole entry): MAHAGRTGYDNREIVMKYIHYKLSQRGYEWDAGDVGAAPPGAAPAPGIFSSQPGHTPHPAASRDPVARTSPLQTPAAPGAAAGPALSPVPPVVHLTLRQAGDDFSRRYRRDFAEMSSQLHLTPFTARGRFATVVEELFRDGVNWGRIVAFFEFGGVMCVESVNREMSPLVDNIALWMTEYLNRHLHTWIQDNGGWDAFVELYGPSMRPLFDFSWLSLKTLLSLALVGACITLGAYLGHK
Sequence of Induced myeloid leukemia cell differentiation protein Mcl-1 (Q07820 whole entry): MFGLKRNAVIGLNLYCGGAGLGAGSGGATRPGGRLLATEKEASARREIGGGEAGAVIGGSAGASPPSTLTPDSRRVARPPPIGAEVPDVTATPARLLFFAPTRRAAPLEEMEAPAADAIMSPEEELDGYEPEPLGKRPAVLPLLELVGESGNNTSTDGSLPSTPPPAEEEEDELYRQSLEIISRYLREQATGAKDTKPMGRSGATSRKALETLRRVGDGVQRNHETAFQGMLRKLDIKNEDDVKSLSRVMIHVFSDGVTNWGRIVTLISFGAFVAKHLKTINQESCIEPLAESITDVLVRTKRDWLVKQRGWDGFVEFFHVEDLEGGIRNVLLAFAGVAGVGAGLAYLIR

Row | Compound | Ki [1] [nM] | Ki [2] [nM] | IC50 [3] [µM] | Activity [1] | Activity [2] | Activity [4] [%] | Activity [5] | Activity [6] [%]
1 | Cc1cc(=O)c2c(O)c(O)c(O)c(CC(C)C)c2o1 | 730 | 1690 | 30 |  |  |  |  | 
2 | Cc1oc2c(CC(C)C)c(O)c(O)c(O)c2c(=O)c1-c1ccccc1 | 340 | 400 | 5.3 |  |  |  |  | 
3 | COc1c(OC)c(OC)c2c(=O)c(-c3ccc(-c4c(C)oc5c(CC(C)C)c(OC)c(OC)c(OC)c5c4=O)cc3)c(C)oc2c1CC(C)C |  |  | > 100 | inactive | inactive |  |  | 
4 | Cc1cc2c(C(C)C)c(O)c(O)c(C=O)c2c(O)c1-c1c(C)cc2c(C(C)C)c(O)c(O)c(C=O)c2c1O [GOSSYPOL] |  | 280 | 1.9 |  |  |  |  | 
5 | Cc1oc2c(CC(C)C)c(O)c(O)c(O)c2c(=O)c1-c1ccc(-c2c(C)oc3c(CC(C)C)c(O)c(O)c(O)c3c2=O)cc1 | 17 | 18 | 0.11 |  |  | 64.4 | Dose-dependent effect | 24.5
